An excerpt weighted towards active compounds, which were near 1.5% of everything screened.
EBI2 block: blocks human EBI2 receptor beta-arrestin signaling. P32249. EBI2 beta-arrestin recruitment, luminescence, 7a,25-OHC stimulated. inhibition, % at 5 µM. actives 0.81% (n = 360,000). AID 651636; in the data active means inhibition above about 38%;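 further: enzyme fragment complementation signal reports receptor beta-arrestin coupling in cells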
CCR6 antagonist: antagonists of human CCR6 receptor | CHO-K1 CCR6 PathHunter beta-arrestin, luminescence, CCL20-stimulated | actives 0.49% (n = 340,000) | inhibition, % at 20 µM | P51684;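 active means compounds whose inhibition of the agonist-driven luminescence signal at 20 µM reaches about 50%, limit read from the data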;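 further: cells stimulated with CCL20 at 14 nM final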
Target sequence (P51684 whole entry, looked up): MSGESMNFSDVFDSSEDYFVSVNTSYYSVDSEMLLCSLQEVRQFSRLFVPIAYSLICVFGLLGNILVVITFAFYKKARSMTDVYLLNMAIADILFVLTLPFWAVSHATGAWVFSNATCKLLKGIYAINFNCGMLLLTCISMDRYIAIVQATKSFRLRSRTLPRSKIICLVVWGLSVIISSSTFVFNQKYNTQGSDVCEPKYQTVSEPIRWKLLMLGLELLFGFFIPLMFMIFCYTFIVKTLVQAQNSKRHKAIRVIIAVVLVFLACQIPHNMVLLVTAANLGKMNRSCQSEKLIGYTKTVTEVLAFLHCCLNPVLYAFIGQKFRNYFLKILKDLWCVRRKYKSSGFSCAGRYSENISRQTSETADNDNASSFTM
APJ agonist: activates the human apelin receptor APJ; P35414; CHO-K1 APJ PathHunter beta-arrestin, luminescence; 0% DMSO wells, 100% apelin; activation, % at 20 µM; actives 0.11% (n = 330,000); AID 2520;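 active means activation more than six SD over the plate average, tested at 20 µM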
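Test system – PathHunter CHO-K1 APJ (AGTRL-1) beta-arrestin reporter cells · Input – 1000 cells/well · Compound – single test compound dose, 20 µM final, 1% DMSO · Times – compound stimulation 90 min at 25 °C, detection 60 min · Technique – beta-gal luminescence · Read-out basis – APJ–arrestin association signal · Control set – negative DMSO alone, positive Apelin-13 at 10 nM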
APJ antagonist: blocks the human apelin receptor APJ | P35414 | CHO-K1 APJ beta-arrestin complementation, luminescence | inhibition, % at 20 µM | actives 0.32% (n = 330,000) | AID 2521;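 active means inhibition above about 40% at 20 µM, limit read from the data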;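 further: cells challenged with 10 nM apelin-13 agonist together with compound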
CXCR6 inh: blocks human CXCR6 beta-arrestin recruitment. actives 0.36% (n = 360,000). CHO-K1 PathHunter CXCR6 beta-arrestin, luminescence. O00574. inhibition, % at 20 µM; in the data active means inhibition above about 34%, passing the limit was not always enough;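 further: antagonist mode with CXCL16 agonist at 10 nM final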
Target sequence (O00574 whole entry, looked up): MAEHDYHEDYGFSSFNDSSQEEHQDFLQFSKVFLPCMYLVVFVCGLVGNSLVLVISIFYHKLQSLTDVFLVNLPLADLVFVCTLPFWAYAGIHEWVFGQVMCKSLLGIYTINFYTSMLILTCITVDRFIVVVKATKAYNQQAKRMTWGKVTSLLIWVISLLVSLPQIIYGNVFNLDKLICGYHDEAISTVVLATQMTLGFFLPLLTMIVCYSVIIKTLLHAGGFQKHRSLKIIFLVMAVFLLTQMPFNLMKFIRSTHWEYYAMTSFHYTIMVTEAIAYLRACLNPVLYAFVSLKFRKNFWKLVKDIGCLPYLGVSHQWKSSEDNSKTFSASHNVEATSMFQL
EBI2 conf: confirmation of human EBI2 receptor antagonists; shares compounds with EBI2 block; EBI2 beta-arrestin luminescence, 7a,25-OHC antagonism; inhibition, % at 5 µM; actives 29% (n = 2,400); AID 651997;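 active means inhibition of at least 50%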
EBI2 agonist: EBI2 agonism counter-screen; 2,400 tested, under 10 active; activation, % at 5 µM; EBI2-expressing cells, agonist mode, luminescence, 60 min; 0% vehicle, 100% 7α,25-dihydroxycholesterol control; shares compounds with EBI2 block;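 active means activation of at least 50%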
bGal cs: beta-galactosidase inhibition counter-screen. shares compounds with EBI2 block. AID 652176. inhibition, % at 5 µM. purified beta-galactosidase, luminescent Galacton Star, 15 min. actives 1% (n = 2,400);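 active means replicate-average signal at least 3 plate SD below neutral wells, shown as high inhibition, flagging enzyme-inhibiting false positives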;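 further: higher means stronger loss of beta-gal luminescence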
Large screens that a line does not name were inactive (follow-up assays come after a bar, where shown).

COc1ccc(N2C(=O)c3ccccc3C2=O)cc1	none
CCc1ccc(CCC(=O)N2CCN(S(=O)(=O)c3ccc(Br)cc3)CC2)cc1	EBI2 block 88 (no result: CCR6 antagonist, APJ agonist, APJ antagonist) | EBI2 conf 52 | EBI2 agonist inactive | bGal cs inactive
O=C(c1ccc(Cl)cc1)N1CCC(O)(CSc2ccc(Cl)cc2Cl)CC1	EBI2 block 66 | EBI2 conf 56 | EBI2 agonist inactive | bGal cs inactive
COc1cc(/C=C/C(=O)N2CCN(Cc3ccccc3)CC2)cc(OC)c1OC	EBI2 block 61 | EBI2 conf inactive | EBI2 agonist inactive | bGal cs inactive
CC(C)CNc1ncnc2c1ncn2[C@H]1CN(Cc2ccc(Cl)cc2)C[C@@H](CO)O1	none (no result: CCR6 antagonist, APJ agonist, APJ antagonist)
O=C(NC(c1ccc(F)cc1)c1ccc2ccccc2n1)C1CCN(CCOc2ccc(Cl)cc2Cl)CC1 (centres undefined)	EBI2 block 64 (no result: CCR6 antagonist, APJ agonist, APJ antagonist) | EBI2 conf inactive | EBI2 agonist inactive | bGal cs inactive
N#Cc1ccc(OCC(=O)N2CCN(S(=O)(=O)c3ccc(Cl)s3)CC2)cc1	EBI2 block 81 | EBI2 conf inactive | EBI2 agonist inactive | bGal cs inactive
Cc1ccc(/C=C/C(=O)N2CCC(Cc3ccccc3)CC2)cc1	EBI2 block 96 | EBI2 conf 86 | EBI2 agonist inactive | bGal cs inactive
Cc1ccc(N(CC(=O)NC(C)C)C(=O)CCC(=O)Nc2nccs2)c(C)c1	none
CCOc1ccc(-c2nc(N)ncc2Oc2cccc(OC)c2)c(O)c1	EBI2 block 47 | EBI2 conf inactive | EBI2 agonist inactive | bGal cs inactive
CC(=O)Oc1ccccc1C(=O)Nc1ccccc1C(=O)N1CCCCC1	none
CSc1ccc(/C=N/NC(=O)CN2CCN(Cc3ccccc3)CC2)cc1	EBI2 block 50 | EBI2 conf inactive | EBI2 agonist inactive | bGal cs inactive
CC(C)C[C@@H](CN1CCC[C@@H]1CN1C(=S)NC[C@@H]1Cc1ccccc1)N1C[C@H](Cc2ccc(O)cc2)N(CCc2ccccc2)C1=S	EBI2 block 37 (no result: CCR6 antagonist, APJ agonist, APJ antagonist) | EBI2 conf inactive | EBI2 agonist inactive | bGal cs inactive
CCN(Cc1ccccc1)C(c1cccs1)c1nnnn1C1CCCCC1 (centres undefined)	EBI2 block 49 | EBI2 conf inactive | EBI2 agonist inactive | bGal cs inactive
O=C(NNC(=S)Nc1ccc(Br)cc1)c1ccc(N2CCOCC2)c([N+](=O)[O-])c1	none
COC(=O)c1cc(=O)n(Cc2ccc3c(c2)OCO3)c(=Nc2ccccc2)s1	EBI2 block 53 | EBI2 conf 58 | EBI2 agonist inactive | bGal cs inactive
Cc1ccc(S(=O)(=O)N2CCN(C(=O)CCOc3cc(C)ccc3C)CC2)cc1	none
COc1ccc(N/C=C(\C#N)c2ccc(OCCCF)cc2)cc1	EBI2 block 72 | EBI2 conf inactive | EBI2 agonist inactive | bGal cs inactive
COc1ccc(-c2nc(N)ncc2-c2ccc(OC)c(OC)c2)c(O)c1	EBI2 block 57 | EBI2 conf inactive | EBI2 agonist inactive | bGal cs inactive
COc1ccccc1C(=O)Nc1nc2ccccc2s1	none
Cc1nc(Cl)cc(CS(=O)(=O)c2ccc(Cl)cc2)n1	none
CC(C)(C)S(=O)N1Cc2cc(C(=O)NCc3ccc4c(c3)OCO4)nc(-c3cccc(-c4ccccc4)c3)c2[C@@H]1CCO (some centres undefined)	EBI2 block 46 (no result: CCR6 antagonist, APJ agonist, APJ antagonist) | EBI2 conf inactive | EBI2 agonist inactive | bGal cs inactive
O=C(COc1ccc(Br)cc1)N1CCc2ccccc2C1	EBI2 block 58 | EBI2 conf 73 | EBI2 agonist inactive | bGal cs inactive
C=CCc1cc(Cl)ccc1OCCCn1ccnc1	none
COCCn1c(SC(C)C(=O)Nc2ccc(N3CCOCC3)cc2)nnc1-c1ccncc1 (centres undefined)	none
CC1CC(=O)C2=C(C1)Nc1ccccc1N=C2 (centres undefined)	none
O=C(NC(c1ccccc1)c1ccc2ccccc2n1)C1CCN(CCOc2ccc(Cl)cc2)CC1 (centres undefined)	EBI2 block 60 (no result: CCR6 antagonist, APJ agonist, APJ antagonist) | EBI2 conf 59 | EBI2 agonist inactive | bGal cs inactive
COc1ccc(/C=N/n2cnc3c(sc(=S)n3-c3ccccc3)c2=O)cc1	EBI2 block 51 | EBI2 conf inactive | EBI2 agonist inactive | bGal cs inactive
COc1ccc(N(C(=O)Cn2nnc(-c3ccc(Cl)cc3)n2)C(C(=O)NCC2CCCO2)c2ccc(C)cc2)cc1 (centres undefined)	EBI2 block 61 | EBI2 conf inactive | EBI2 agonist inactive | bGal cs inactive
COc1ccc(-c2noc(CSc3nnc(Cc4ccccc4)n3-c3ccc(Cl)cc3)n2)cc1	EBI2 block 39 | EBI2 conf inactive | EBI2 agonist inactive | bGal cs inactive
O=[N+]([O-])c1cc(Cl)ccc1N1CCCC1	none
NC(=O)N=Nc1c(O)[nH]c2ccc([N+](=O)[O-])cc12	none
O=C(c1ccccc1)c1sc(Nc2ccc3c(c2)OCO3)nc1-c1ccccc1	EBI2 block 50 (no result: CCR6 antagonist, APJ agonist, APJ antagonist) | EBI2 conf inactive | EBI2 agonist inactive | bGal cs inactive
Cc1ccc(/C=C/C(=O)N2CCCC(C)C2)cc1 (centres undefined)	EBI2 block 67 | EBI2 conf inactive | EBI2 agonist inactive | bGal cs inactive
CCc1cc(-c2nc(N)ncc2-c2ccc(Br)cc2)c(O)cc1OC	EBI2 block 77 | EBI2 conf inactive | EBI2 agonist inactive | bGal cs inactive
COc1ccc(NC(=O)CN2CCN(S(=O)(=O)N3CCCCCC3)CC2)cc1	none
O=C1CC(c2ccccc2)CC2=C1C=Nc1ccccc1N2 (centres undefined)	EBI2 block 53 | EBI2 conf inactive | EBI2 agonist inactive | bGal cs inactive
CCN(CC)c1ccc2nc3ccccc3[n+](CC)c2c1	none
CN(CC(=O)NCC1CCCCC1)CC(=O)Nc1ccccc1Br	none
CN(Cc1ccccc1)C(=O)COC(=O)COc1ccc(Cl)cc1	none
